Laboratory results as given in ChEMBL document CHEMBL4020787, “Lodopyridones B and C from a marine sediment-derived bacterium Saccharomonospora sp” (Bioorg Med Chem Lett, 2017).
Active and inactive are the calls of the source. The rule behind the calls is not given here.

Legend:
[1] = molecular target: Beta-secretase 1 (Homo sapiens) (UniProt P56817); experiment: Inhibition of BACE1 (unknown origin) at 1 to 100 uM using Rh-EVNLDAEFK-Quencher as substrate after 60 mins by fluorescence spectroscopy
Sequence of Beta-secretase 1 (Homo sapiens) (P56817 whole entry): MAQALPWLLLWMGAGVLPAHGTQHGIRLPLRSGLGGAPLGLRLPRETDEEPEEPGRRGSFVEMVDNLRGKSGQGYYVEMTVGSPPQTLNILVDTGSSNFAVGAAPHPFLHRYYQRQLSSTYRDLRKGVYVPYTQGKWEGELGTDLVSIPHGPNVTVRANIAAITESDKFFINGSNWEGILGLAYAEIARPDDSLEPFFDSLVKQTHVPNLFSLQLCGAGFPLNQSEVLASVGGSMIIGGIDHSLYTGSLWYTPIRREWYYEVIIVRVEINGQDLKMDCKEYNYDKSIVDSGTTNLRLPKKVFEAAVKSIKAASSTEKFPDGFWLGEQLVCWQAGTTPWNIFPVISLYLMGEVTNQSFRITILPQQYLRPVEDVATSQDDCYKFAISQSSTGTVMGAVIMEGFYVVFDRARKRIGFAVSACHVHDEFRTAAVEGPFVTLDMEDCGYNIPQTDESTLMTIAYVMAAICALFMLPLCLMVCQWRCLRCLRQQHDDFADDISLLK
Method in brief: (§1)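 Enzyme tested across a concentration series, with isoliquiritigenin as the reference drug. Activity is reported as percent inhibition.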

[2] = molecular target: Beta-secretase 1 (Homo sapiens) (UniProt P56817); experiment: Inhibition of BACE1 (unknown origin) at <100 nM using Rh-EVNLDAEFK-Quencher as substrate after 60 mins by fluorescence spectroscopy; method in brief: as §1
[3] = molecular target: Beta-secretase 1 (Homo sapiens) (UniProt P56817); experiment: Inhibition of BACE1 (unknown origin) at 100 uM using Rh-EVNLDAEFK-Quencher as substrate after 60 mins by fluorescence spectroscopy relative to control; method in brief: as §1
[4] = molecular target: Beta-secretase 1 (Homo sapiens) (UniProt P56817); experiment: Inhibition of BACE1 in human SH-SY5Y cells assessed as decrease in amyloid beta (1 to 40) production at 1000 uM after 24 hrs by ELISA relative to control; assay type: cell-based
Method in brief: (§2)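 SH-SY5Y cells were exposed to the compound, and released Aβ40 and Aβ42 were quantified separately as percent of untreated control. Isoliquiritigenin was run in parallel as the reference drug.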

[5] = molecular target: Beta-secretase 1 (Homo sapiens) (UniProt P56817); experiment: Inhibition of BACE1 in human SH-SY5Y cells assessed as decrease in amyloid beta (1 to 42) production at 1000 uM after 24 hrs by ELISA relative to control; assay type: cell-based; method in brief: as §2
[6] = molecular target: Beta-secretase 1 (Homo sapiens) (UniProt P56817); experiment: Inhibition of BACE1 in human SH-SY5Y cells assessed as decrease in amyloid beta (1 to 40) production after 24 hrs by ELISA relative to control; assay type: cell-based; method in brief: as §2
[7] = molecular target: Beta-secretase 1 (Homo sapiens) (UniProt P56817); experiment: Inhibition of BACE1 in human SH-SY5Y cells assessed as decrease in amyloid beta (1 to 42) production after 24 hrs by ELISA relative to control; assay type: cell-based; method in brief: as §2

inhibition [1]	inhibition [2]	inhibition [3] [%]	inhibition [4] [%]	inhibition [5] [%]	inhibition [6]	inhibition [7]	Compound
Dose-dependent effect	inactive	42					COc1c(-c2csc(-c3ccc4cc(Cl)ccc4n3)n2)n(C)c(C(=O)NCCO)c(SC)c1=O
Dose-dependent effect	inactive	51					COc1c(-c2csc(-c3ccc4cc(Cl)ccc4n3)n2)n(C)c(C(=O)NCCO)c([S+](C)[O-])c1=O (stereo not drawn)
Dose-dependent effect	inactive	60	41	49	Dose-dependent effect	Dose-dependent effect	COc1c(-c2csc(-c3ccc4cc(Cl)ccc4n3)n2)n(C)c(C(=O)NCCOC(C)=O)c(SC)c1=O
